This passage reports Activity and IC50 results from ChEMBL document CHEMBL1155196, “N-hydroxybenzimidazole inhibitors of the transcription factor LcrF in Yersinia: novel antivirulence agents” (J Med Chem, 2009).

One data set has as its system J774.A1. Kind of data set: Cytotoxicity against mouse J774A1 cells assessed as LDH release at 50 ug/mL after 18 hrs by colorimetric assay. The data set is classed as cell-based. Conditions: j774.a1, 18 h. (In general: LDH leaks from cells whose membrane has failed.)
The next data set has as its system Nucleic Acid. Nature of the data set: Binding affinity to supercoiled Escherichia coli pET-15b DNA after 30 mins by agarose gel electrophoresis assay. The data set is classed as nucleic-acid assay. An outline of the steps:
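Nonspecific DNA binding: compounds diluted to 1 mg/mL in DMSO with 0.4% ethanolamine, then added 1:10 (final 100 μg/mL) to 100 ng supercoiled pET-15b plasmid in 20 mM Hepes pH 7.6, 10 mM ammonium sulfate, 30 mM KCl, 1 mM EDTA, 0.2% polysorbate-20; 30 min room temperature; 0.8% agarose gel, ethidium bromide stain; migration shift scored; vehicle control.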

pIC50: −log10 of the molar value.

Turning to `CN(C)CCN(C)c1cc2nc(-c3ccc(NC(=O)/C=C/c4ccc(F)cc4)cc3)n(O)c2cc1[N+](=O)[O-]`, the Activity entry in the data set on J774.A1 was “Non-toxic”. In the data set on Nucleic Acid, the pIC50 was 5.48.
The like results for `CN1CCN(CCOc2cc3nc(-c4ccc(NC(=O)/C=C/c5ccc(F)cc5)cc4)n(O)c3cc2[N+](=O)[O-])CC1` were, in that order, “Non-toxic” and 5.51.

For orientation: pIC50 means −log10 of the IC50, conventionally taken in molar units. The low end stands for a large IC50, the high end for a small IC50.
